Each structure is given as a SMILES string. Activity calls are given as the source filed them.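 Rule for the calls, unless noted: active = potentiation averaged over duplicate wells exceeding buffer-only control mean by more than 3 SD; inactive = the rest.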

Sequence of Potassium voltage-gated channel subfamily KQT member 1 (Homo sapiens) (P51787 whole entry, looked up): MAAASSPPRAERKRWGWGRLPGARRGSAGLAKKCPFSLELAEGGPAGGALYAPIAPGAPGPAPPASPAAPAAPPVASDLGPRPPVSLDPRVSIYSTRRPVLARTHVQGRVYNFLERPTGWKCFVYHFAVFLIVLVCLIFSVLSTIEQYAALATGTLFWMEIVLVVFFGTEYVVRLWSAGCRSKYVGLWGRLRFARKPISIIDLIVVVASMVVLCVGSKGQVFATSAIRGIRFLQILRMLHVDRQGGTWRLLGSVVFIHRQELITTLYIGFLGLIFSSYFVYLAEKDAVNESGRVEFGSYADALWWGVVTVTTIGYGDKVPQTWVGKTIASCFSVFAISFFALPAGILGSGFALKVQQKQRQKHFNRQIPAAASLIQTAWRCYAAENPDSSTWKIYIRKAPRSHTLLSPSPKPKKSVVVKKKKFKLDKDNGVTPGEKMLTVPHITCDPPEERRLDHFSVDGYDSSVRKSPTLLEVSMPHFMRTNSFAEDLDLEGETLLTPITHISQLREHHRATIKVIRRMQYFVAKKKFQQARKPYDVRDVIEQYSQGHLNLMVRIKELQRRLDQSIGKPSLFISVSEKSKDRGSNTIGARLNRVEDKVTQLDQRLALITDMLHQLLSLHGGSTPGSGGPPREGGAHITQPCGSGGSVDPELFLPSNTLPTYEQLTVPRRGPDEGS

Test system in the first assay: not listed separately
Kind of assay: nonspecific flux increase, KCNQ1-free cells – parental CHO cells, counter-screen for KCNQ1 potentiator project (AID 493006;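 active = duplicate-averaged activation above buffer control mean plus 5 SD of those controls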;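 for activation: fluorescence ratio of max minus min over baseline after K+ and Tl+ depolarization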). Particulars: parental CHO-K1 cells, FluxOR thallium flux, at 10 µM; stronger effect = higher value. A digest of the protocol:
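Material: untransfected host CHO-K1 cells with FluxOR thallium dye. Timing: overnight 37 °C plating, 90 min RT dye, 20 min compound. Detection: kinetic FluxOR fluorescence, 10 s baseline, 110 s after stimulus. Read-out basis: max-minus-min fluorescence over baseline, percent of buffer-to-R-L3 span. Replicates: duplicate wells per compound, percent values averaged.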
Consider `COCCCn1c(=S)[nH]c2sc3c(c2c1=O)CCCC3`, for which the activation was 366% (active).

Turning to `O=c1c2cc(Cl)ccc2nc(-c2ccccc2)n1O`, the activation was 298% (active).

Take `O=C(N/N=C/c1ccc(Sc2ccccn2)o1)c1cc2ccccc2cc1O`: the activation is 213% (active).

On to `CNC(=O)c1cc(-c2ccc(Cl)cc2)n(-c2ccccc2)n1`, for which the outcome was inactive.

On to `COc1ccc(CN2C(=O)C(O)(CC(=O)c3ccc4c(c3)OCO4)c3ccccc32)cc1OC` (stereo not given), for which the outcome was inactive.

As for `COc1cc(Br)cc(/C=N/c2ncn[nH]2)c1O`, the activation was 140% (active).

In the case of `CCCCOc1ccc(C(=O)Oc2ccc(C)nc2)cc1`, the outcome was inactive.

In the case of `COc1ccc(NC(=O)[C@@H]2CC=C[C@@H]3CCN(C4CCCCC4)C(=O)[C@@H]32)cc1`, the result was inactive.

For `CCOc1ccc2nc(/N=C/c3c(C)[nH]n(-c4ccccc4)c3=O)sc2c1`, the activation is 370% (active).

As to `CC(=O)/C=C1/C(=O)Nc2ccccc21`, the activation was 167% (active).

With `S=c1[nH]nc(-c2ccc(Cl)cc2Cl)n1-c1ccc(Cl)cc1`, the activation was 154% (active).

In the case of `Cc1ccc(O)c(C(=O)CC(=O)c2ccccc2Cl)c1`, the activation was 158% (active).

Take `Nc1nc(-c2ccccc2)c(N=Nc2ccccc2Cl)s1`: the activation is 488% (active).

Turning to `CCOc1ccc(S(=O)(=O)Nc2cc(OC)ccc2OC)cc1`, the outcome was inactive.

For `COc1ccc(CN2C(=O)C(C)S/C2=N/N=C/c2ccco2)cc1` (stereo not given), the outcome was inactive.

Turning to `CCN(C(=O)COC(=O)C(Cc1ccccc1)N1C(=O)c2ccccc2C1=O)C1CCS(=O)(=O)C1` (stereo not given), the outcome was inactive.

On to `CCOC(=O)c1nnn(CC(=O)Nc2cc(Cl)ccc2C)c1C(=O)OCC`, for which the activation was 164% (active).

As to `O=C(CCC(=O)N1CCOc2ccc(Cl)cc21)NCCCN1CCN(c2ccccc2F)CC1`, the result was inactive.

For the molecule `O=C(N/N=C/c1cccnc1)c1ccco1`, the result was inactive.

In the case of `COc1cccc(C(=O)COc2ccc(NC(=O)c3ccccc3)cc2)c1`, the result was inactive.

Take `O=C(/C=C/c1ccccc1)C1C(=O)c2ccccc2C1=O`: the outcome was inactive.

Turning to `Oc1c(Cl)cc(Cl)cc1C=Nc1ccc2c(c1)OCCO2`, the activation was 174% (active).

For the molecule `Cc1c(N=Cc2cc(Br)cc(Br)c2O)cccc1C(=O)O`, the outcome was inactive.

Take `Cc1ccc(-c2nc3c(Cl)cc(Cl)cc3c(=O)n2O)cc1`: the activation was 828% (active).

Take `Cc1ccccc1C([O-])=Nc1ccc[n+](-c2nc3ccccc3nc2NS(=O)(=O)c2ccccc2)c1`: the result was inactive.

Regarding `Cc1ccnc(NC(=O)CNC(=O)c2ccc3c(c2)OCO3)c1`, the outcome was inactive.

On to `O=C(NC(=S)N1CCc2ccccc21)c1ccccc1Cl`, for which the activation was 443% (active).

`N=C1S/C(=C\c2ccco2)C(=O)N1c1nccs1`: the activation was 138% (active).

In the case of `Cc1ccc(-c2ccnc(=S)[nH]2)cc1`, the outcome was inactive.

For `Cc1cccc(NC(=O)c2ccc(COc3ccccc3[N+](=O)[O-])o2)n1`, the result was inactive.

As to `CCOc1ccc(NC(=O)Cn2sc3nc(C)cc(C)c3c2=O)cc1`, the activation was 142% (active).

`Cc1ccccc1C(=O)NNC(=O)C(=O)Nc1cccc(Cl)c1C`: the activation is 346% (active).

For the molecule `O=C(NCc1ccccc1)c1onc(CSc2ccc(F)cc2)c1C(=O)NCCCN1CCOCC1`, the result was inactive.

As to `CN1CCN(c2ccccc2NC(=S)NC(=O)c2cc3ccccc3o2)CC1`, the result was inactive.

Consider `O=C1/C(=C/c2cccc(F)c2)SC(=S)N1NS(=O)(=O)c1ccccc1`, for which the activation was 146% (active).

`O=C(NN=C1CCCC1)c1n[nH]c2c1CCC2`: the activation was 196% (active).

On to `CCOC(=O)c1c(NC(=S)NCC2CCCO2)sc(C)c1C` (stereo not given), for which the result was inactive.

For the molecule `CC1CC(C)CN(Cc2nc(N)nc(Nc3ccc4ccccc4c3)n2)C1` (stereo not given), the activation was 170% (active).

Regarding `O=C1CCC(C(=O)N2CCSCC2)CN1Cc1cccc(C(F)(F)F)c1` (stereo not given), the outcome was inactive.

In the case of `CC(=O)Nc1cccc(/C(C)=N/NC(=O)c2ccc(Cl)cc2Cl)c1`, the outcome was inactive.

The target in the next assay is Potassium voltage-gated channel subfamily KQT member 1 (Homo sapiens) (UniProt P51787). Kind of assay: enhancement of KCNQ1 channel thallium flux – FluxOR thallium flux, CHO cells, duplicates, confirmation (AID 493007).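 For outcome: cells depolarized by a potassium plus thallium sulfate stimulus after compound.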 The following applies: KCNQ1 cell line, FluxOR thallium flux fluorescence, at 10 µM; stronger effect = higher value, % of reference activator effect, buffer zero. The method in brief:
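Test system – KCNQ1-expressing CHO cell line · Incubation – FluxOR dye loading 90 min, compound exposure 20 min, room temperature · Detection – FluxOR Tl+ flux fluorescence, 10 s baseline plus 110 s recording · Controls – buffer-only wells as 0% and R-L3 activator as 100%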
Take `COCCCn1c(=S)[nH]c2sc3c(c2c1=O)CCCC3`: the potentiation was 138% (active).

For `O=c1c2cc(Cl)ccc2nc(-c2ccccc2)n1O`, the potentiation was 82.5% (active).

With `O=C(N/N=C/c1ccc(Sc2ccccn2)o1)c1cc2ccccc2cc1O`, the potentiation is 70% (active).

For `CNC(=O)c1cc(-c2ccc(Cl)cc2)n(-c2ccccc2)n1`, the outcome was inactive.

Consider `COc1ccc(CN2C(=O)C(O)(CC(=O)c3ccc4c(c3)OCO4)c3ccccc32)cc1OC` (stereo not given), for which the result was inactive.

On to `COc1cc(Br)cc(/C=N/c2ncn[nH]2)c1O`, for which the potentiation was 18.5% (active).

On to `CCCCOc1ccc(C(=O)Oc2ccc(C)nc2)cc1`, for which the result was inactive.

On to `COc1ccc(NC(=O)[C@@H]2CC=C[C@@H]3CCN(C4CCCCC4)C(=O)[C@@H]32)cc1`, for which the result was inactive.

As to `CCOc1ccc2nc(/N=C/c3c(C)[nH]n(-c4ccccc4)c3=O)sc2c1`, the potentiation was 360% (active).

As for `CC(=O)/C=C1/C(=O)Nc2ccccc21`, the potentiation is 63.5% (active).

With `S=c1[nH]nc(-c2ccc(Cl)cc2Cl)n1-c1ccc(Cl)cc1`, the potentiation was 43% (active).

For the molecule `Cc1ccc(O)c(C(=O)CC(=O)c2ccccc2Cl)c1`, the potentiation is 72.5% (active).

As for `Nc1nc(-c2ccccc2)c(N=Nc2ccccc2Cl)s1`, the potentiation was 168% (active).

As to `CCOc1ccc(S(=O)(=O)Nc2cc(OC)ccc2OC)cc1`, the outcome was inactive.

As for `COc1ccc(CN2C(=O)C(C)S/C2=N/N=C/c2ccco2)cc1` (stereo not given), the result was inactive.

Regarding `CCN(C(=O)COC(=O)C(Cc1ccccc1)N1C(=O)c2ccccc2C1=O)C1CCS(=O)(=O)C1` (stereo not given), the outcome was inactive.

As to `CCOC(=O)c1nnn(CC(=O)Nc2cc(Cl)ccc2C)c1C(=O)OCC`, the potentiation is 33% (active).

Take `O=C(CCC(=O)N1CCOc2ccc(Cl)cc21)NCCCN1CCN(c2ccccc2F)CC1`: the outcome was inactive.

Regarding `O=C(N/N=C/c1cccnc1)c1ccco1`, the result was inactive.

Regarding `COc1cccc(C(=O)COc2ccc(NC(=O)c3ccccc3)cc2)c1`, the outcome was inactive.

With `O=C(/C=C/c1ccccc1)C1C(=O)c2ccccc2C1=O`, the potentiation was 25.5% (active).

Take `Oc1c(Cl)cc(Cl)cc1C=Nc1ccc2c(c1)OCCO2`: the potentiation was 25.5% (active).

As to `Cc1c(N=Cc2cc(Br)cc(Br)c2O)cccc1C(=O)O`, the potentiation is 42% (active).

`Cc1ccc(-c2nc3c(Cl)cc(Cl)cc3c(=O)n2O)cc1`: the potentiation was 414% (active).

For the molecule `Cc1ccccc1C([O-])=Nc1ccc[n+](-c2nc3ccccc3nc2NS(=O)(=O)c2ccccc2)c1`, the outcome was inactive.

Regarding `Cc1ccnc(NC(=O)CNC(=O)c2ccc3c(c2)OCO3)c1`, the outcome was inactive.

As to `O=C(NC(=S)N1CCc2ccccc21)c1ccccc1Cl`, the potentiation is 130% (active).

Regarding `N=C1S/C(=C\c2ccco2)C(=O)N1c1nccs1`, the outcome was inactive.

As to `Cc1ccc(-c2ccnc(=S)[nH]2)cc1`, the outcome was inactive.

Consider `Cc1cccc(NC(=O)c2ccc(COc3ccccc3[N+](=O)[O-])o2)n1`, for which the outcome was inactive.

Turning to `CCOc1ccc(NC(=O)Cn2sc3nc(C)cc(C)c3c2=O)cc1`, the outcome was inactive.

As to `Cc1ccccc1C(=O)NNC(=O)C(=O)Nc1cccc(Cl)c1C`, the potentiation was 168% (active).

Regarding `O=C(NCc1ccccc1)c1onc(CSc2ccc(F)cc2)c1C(=O)NCCCN1CCOCC1`, the result was inactive.

Consider `CN1CCN(c2ccccc2NC(=S)NC(=O)c2cc3ccccc3o2)CC1`, for which the outcome was inactive.

For the molecule `O=C1/C(=C/c2cccc(F)c2)SC(=S)N1NS(=O)(=O)c1ccccc1`, the result was inactive.

As for `O=C(NN=C1CCCC1)c1n[nH]c2c1CCC2`, the potentiation is 35% (active).

In the case of `CCOC(=O)c1c(NC(=S)NCC2CCCO2)sc(C)c1C` (stereo not given), the result was inactive.

Take `CC1CC(C)CN(Cc2nc(N)nc(Nc3ccc4ccccc4c3)n2)C1` (stereo not given): the potentiation was 43.5% (active).

Regarding `O=C1CCC(C(=O)N2CCSCC2)CN1Cc1cccc(C(F)(F)F)c1` (stereo not given), the result was inactive.

As to `CC(=O)Nc1cccc(/C(C)=N/NC(=O)c2ccc(Cl)cc2Cl)c1`, the result was inactive.
